Measurements as given in ChEMBL document CHEMBL1125206, “Modification of the enkephalin "message" with an artificial polycationic C-terminus” (J Med Chem, 1991).
Starred links: 1 amine or outer side, 2 acyl side, 3 side chain; linkers in the order of their positions; H or OH if unused. Residues, ends and D or L forms follow the SMILES beside them. Ethylenediamine = C(CN[*:2])N[*:1]; GABA = NCCCC(=O)O

Tests used:
[1] = species on record: Cavia porcellus; test: Inhibition of electrically evoked contractions in guinea pig ileum at 10e-6 M conc. with cocktail comprised of 10 uM bestatin, 10 uM captopril, 0.3 uM thiophan, and 10 mM L-leucylleucine.; assay type: functional
Method in brief: (§1)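 Isolated guinea pig ileum, electrically stimulated; inhibition of evoked contractions by compound (HCl salt) at 10⁻⁶ M final. Only tissues responding to 10⁻⁷ M morphine reference were used. Values are the average of two or three experiments.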

[2] = species on record: Cavia porcellus; test: The compound was tested for inhibition of electrically evoked contractions in guinea pig ileum with bestatin at 10e-6 M conc.; assay type: functional
Method in brief: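 Guinea pig ileum, electrically stimulated. Compound at 10⁻⁶ M final concentration, scored as inhibition of evoked contractions. Tissues were qualified with a morphine response at 10⁻⁷ M. Values are the average of two or three experiments. Compounds tested as HCl salts.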

[3] = target: Mu-type opioid receptor (Cavia porcellus, UniProt P97266); test: The compound was tested for binding activity towards opioid receptor mu in guinea pig brain membranes.; assay type: cell membranes
Method in brief: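 Competitive radioligand binding used male Hartley guinea pig brain membranes at 25 °C in 100 mM NaCl, with 0.5 nM [³H]naloxone (final) for μ sites. Compounds were tested as HCl salts. Data come from single duplicate experiments or are mean ± SEM of three experiments run in duplicate.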

[4] = target: Kappa-type opioid receptor (Cavia porcellus, UniProt P41144); test: The compound was tested for binding activity towards opioid receptor kappa in guinea pig brain membranes.; assay type: cell membranes
Method in brief: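 Guinea pig brain membranes (male Hartley) in competitive radioligand displacement at 25 °C with 100 mM NaCl. κ sites were labelled with 1 nM (-)-[³H]EKC (final), with 500 nM DADLE and 20 nM sufentanil masking other sites. Compounds were tested as HCl salts. Values are single experiments in duplicate or mean ± SEM of three experiments in duplicate.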

[5] = species on record: Cavia porcellus; test: Inhibition of electrically evoked contractions in guinea pig ileum at 10e-6 M with cocktail comprised of 10 uM thiophan, and 10 mM L-leucylleucine.; assay type: functional; method in brief: as §1
[6] = species on record: Cavia porcellus; test: The compound was tested for inhibition of electrically evoked contractions in guinea pig ileum with bestatin at 10e-6 M; assay type: functional; method in brief: as §1

Chain of Mu-type opioid receptor (P97266 whole entry): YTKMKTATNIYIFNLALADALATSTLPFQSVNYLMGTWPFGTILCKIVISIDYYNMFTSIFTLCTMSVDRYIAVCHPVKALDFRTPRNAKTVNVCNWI
Chain of Kappa-type opioid receptor (P41144 whole entry): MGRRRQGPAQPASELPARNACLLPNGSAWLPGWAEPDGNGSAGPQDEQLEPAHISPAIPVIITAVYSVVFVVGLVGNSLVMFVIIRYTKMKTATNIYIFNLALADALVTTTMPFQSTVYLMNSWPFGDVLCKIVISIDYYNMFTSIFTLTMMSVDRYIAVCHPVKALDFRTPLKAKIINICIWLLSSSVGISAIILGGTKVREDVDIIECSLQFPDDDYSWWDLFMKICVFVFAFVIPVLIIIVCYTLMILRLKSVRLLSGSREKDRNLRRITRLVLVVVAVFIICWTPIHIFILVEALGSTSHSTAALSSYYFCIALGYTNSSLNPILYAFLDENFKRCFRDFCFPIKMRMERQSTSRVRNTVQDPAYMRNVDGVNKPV

For `NCCCC(=O)NCCN(CCNC(=O)[C@H](Cc1ccccc1)NC(=O)CNC(=O)CNC(=O)[C@@H](N)Cc1ccc(O)cc1)C(=O)CCCN` (HELM PEPTIDE1{Y.G.G.F.[NCCCC(=O)NCCN(CCN[*:1])C(=O)CCCN]}$$$$V2.0), the Inhibition [1] was 17.5%, the inhibition at 1 µM [2] was 13.5% and the Ki [3] was 14.4 µM. For the same molecule, the Ki [4] was 8.75 µM.

For `NCCCC(=O)NCCN(CCNC(=O)CCCN)C(=O)CCCN`, the Inhibition [5] was 0% and the inhibition at 1 µM [2] was 0%.

With `CC[C@H](C)[C@H](NC(=O)[C@H](CCCNC(=N)N)NC(=O)[C@H](CCCNC(=N)N)NC(=O)[C@H](CC(C)C)NC(=O)[C@H](Cc1ccccc1)NC(=O)CNC(=O)CNC(=O)[C@@H](N)Cc1ccc(O)cc1)C(=O)N[C@@H](CCCNC(=N)N)C(=O)N1CCC[C@H]1C(=O)N[C@@H](CCCCN)C(=O)N[C@@H](CC(C)C)C(=O)N[C@@H](CCCCN)C(=O)O` [ANALOG OF DYNORPHIN A] the Ki [3] was 0.05 µM and the Ki [4] was 0.0036 µM.

In the case of `NCCCC(=O)NCCN(CCN(CCNC(=O)[C@H](Cc1ccccc1)NC(=O)CNC(=O)CNC(=O)[C@@H](N)Cc1ccc(O)cc1)C(=O)CCCN)C(=O)CCCN` (HELM PEPTIDE1{Y.G.G.F.[NCCCC(=O)NCCN(CCN(CCN[*:1])C(=O)CCCN)C(=O)CCCN]}$$$$V2.0), the Inhibition [5] is reported as 9%, the Ki [3] is reported as 6.76 µM and the Ki [4] is reported as 3.73 µM.

For `NCCCC(=O)NCCCN(CCCNC(=O)[C@H](Cc1ccccc1)NC(=O)CNC(=O)CNC(=O)[C@@H](N)Cc1ccc(O)cc1)C(=O)CCCN` (HELM PEPTIDE1{Y.G.G.F.[NCCCC(=O)NCCCN(CCCN[*:1])C(=O)CCCN]}$$$$V2.0), the Inhibition [5] was 12.5%, the Ki [3] was 7.3 µM and the Ki [4] was 5.51 µM. For the same molecule, the inhibition at 1 µM [6] was 13%.

`NCCCC(=O)NCCNC(=O)[C@H](Cc1ccccc1)NC(=O)CNC(=O)CNC(=O)[C@@H](N)Cc1ccc(O)cc1` (H-YGGF-{Ethylenediamine-GABA}) was tested, and the Inhibition [1] was 28.5%, the inhibition at 1 µM [2] was 29.5% and the Ki [3] was 16.5 µM. It also gave a Ki [4] of 36.7 µM.
